Assay outcomes deposited in PubChem by Broad Institute.
CASP6 VEID inh: caspase-6 (human) enzyme inhibition | 350,000 tested, 0.53% active | P55212 | purified caspase-6, Z-VEID-R110 cleavage fluorescence | inhibition, % at 12.5 µM;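 active = mean inhibition across replicates at least about 35%, with every replicate also reaching that limit, limit read from the data; inconclusive = only one of the two criteria met; inactive = neither criterion met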;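 also: 0% = median of neutral control wells and 100% = no fluorescence left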
Wnt act: activates Wnt/beta-catenin signaling in a reporter cell assay | activator, plate reader | activation, % at 9.35 µM | 300,000 tested, 1.2% active; in the data active = activation above about 30%, passing the limit was not always enough; inconclusive = no clear call, values can overlap the other calls;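 also: 0% = neutral control wells and 100% = positive control wells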
MITF TRPM1 HTS: MITF TRPM1 promoter activation in melanoma cells; activation, % at 12.5 µM; AID 588334; 300,000 tested, 0.75% active; SK-MEL-5 TRPM1-promoter luciferase, 24 h; % of positive control, neutral wells = 0;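 active = mean activation of at least 80% with every replicate also reaching 80%; inconclusive = mean reaches 80% but some replicate falls short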;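 also: 0% = neutral control wells and 100% = parthenolide positive control wells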
NSD2 inh: blocks human histone methyltransferase NSD2; O96028; NSD2 peptide methylation, AlphaScreen, 120 min; 310,000 tested, 0.54% active; inhibition, % at 12.5 µM; in the data active = inhibition above about 50%
esBAF inh: inhibitors of esBAF chromatin remodeling in mouse ES cells; Bmi1-luciferase knock-in reporter, 24 h; 100% = twice the neutral-well signal; reporter increase, % at 12.5 µM; 350,000 tested, 2% active; AID 602393; in the data active = activation above about 40%; inconclusive = no clear call, values can overlap the other calls;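 also: 0% = median of the plate's neutral control wells and 100% = double that signal; a rise in the Bmi1 reporter signal indicates esBAF inhibition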
Xi reactivation: activators of X-chromosome reactivation in mouse fibroblasts; XiGFP mouse fibroblasts, % GFP-positive cells imaging, 3 d; cells co-treated with 5-aza-dC sensitizer; scaled so ellipticine positive control = 100%; activation, % at 7.58 µM; 360,000 tested, 0.055% active;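 active = mean normalized replicate activation at least 10% and every replicate at or above 10%; inconclusive = only one of the two criteria met; inactive = mean below 10% and not all replicates reach 10%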;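 also: 0% = median of on-plate neutral control wells and 100% = ellipticine 6 µM median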
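Material: XiGFP fibroblasts, SV40-immortalized; Buffer or medium: DMEM containing 5-aza-dC; Compound dosing: single point; Times: 3 days compound exposure.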
The depositor's hits bear a star; ? = inconclusive; . = no result shown. In the library only some 3% were active in any assay of this set; here they are far more common.

SMILES	CASP6 VEID inh	Wnt act	MITF TRPM1 HTS	NSD2 inh	esBAF inh	Xi reactivation
CCC(=O)c1ccc(OCc2ccc(C#N)cc2)cc1	-1	8	-4	-6	.	0
C#CC(C)(C)NC(=O)c1ccc(-c2ccccc2F)cc1	44*	29	66	14	.	0
O=C(CC1CC1)N1CC(=O)N2[C@H](CO)[C@H](c3ccc(C#Cc4ccccc4)cc3)[C@@H]2C1	1	.	.	.	.	0
Nc1nnnn1/N=C/C=C/c1ccccc1	.	.	23	-4	19	.
COc1ccc(S(=O)(=O)N(C)C[C@@H]2Oc3ccc(NC(=O)Nc4ccc5c(c4)OCO5)cc3C(=O)N([C@H](C)CO)C[C@@H]2C)cc1	-1	.	.	.	-7	-1
COCC#Cc1cnc2c(c1)C(=O)N([C@H](C)CO)C[C@H](C)[C@@H](CN(C)Cc1ccc(F)cc1)O2	0	.	.	.	-2	-1
Cc1nc(SC(C)C(=O)c2c(N)n(C)c(=O)n(C)c2=O)c2c(C)c(C)sc2n1 (configuration not stated)	49*	-5	5	-1	.	0
O=C(Oc1ccccc1)N1CCCCC1	2	2	.	4	-6	0
CNc1sc(C(=O)c2cccs2)c(N)c1-c1nc2ccccc2s1	.	.	98*	0	.	.
O=C(O)C[C@H]1C=C[C@H](NC(=O)CCN2CCCCC2)[C@@H](CO)O1	1	.	.	.	.	0
CCCCSc1nnc(-c2c[nH]c3ccccc23)n1C	1	32*	44	.	72*	0
O=C(COc1ccccc1O)Nc1ccccc1Cl	.	.	48	-7	52*	.
COc1ccc(-c2cc(=O)[nH]c3ccccc23)cc1	9	-1	-11	-2	4	0
O=C(Nc1ccc2c(c1)CCC2)c1cc(F)cc(F)c1	1	1	83*	-1	47*	0
O=C(CSCc1ccccc1Cl)N1CCN(c2ccccn2)CC1	.	.	41	-1	58*	.
COC(=O)C[C@@H]1CC[C@H]2[C@H](COc3ccc(NC(=O)NC(C)C)cc3C(=O)N2C)O1	.	.	.	.	-4	0
C[C@H]1CN([C@@H](C)CO)C(=O)c2cc(NC(=O)CCCCCC(=O)Nc3ccccc3N)ccc2O[C@H]1CN(C)C(=O)NC1CCCCC1	.	.	.	.	.	0
CN1C(=O)c2cc(NC(=O)C3CC3)ccc2OC[C@H]2O[C@H](CC(=O)NCCN3CCCC3)CC[C@@H]21	-1	.	.	.	3	0
COCC(=O)Nc1ccc(C)c(Cl)c1	.	-2	.	-3	6	.
COc1ccccc1NC(=O)N1CC(=O)N2[C@@H](CO)[C@H](c3ccc(C#Cc4ccccc4)cc3)[C@@H]2C1	0	.	.	.	.	0
c1ccc(-c2ccc(-c3ccncn3)cc2)cc1	-8	44*	.	6	.	0
Cc1cccc(C)c1NC(=O)C(C1CC1)n1c(=O)c(-c2ccco2)nc2ccccc21 (configuration not stated)	36*	0	.	.	.	0
CCOC(=O)c1sc(NC(=O)Cc2ccc(F)cc2)nc1C	1	0	-3	-2	.	0
Cc1ccc(NC(=O)C2CCCC2)c(Br)c1	0	2	.	1	12	0
CCCNC(=O)[C@@H]1[C@@H](CO)[C@@H]2Cn3c(ccc(-c4ccccc4F)c3=O)[C@@H]2N1C	-1	.	.	.	.	0
SMILES	CASP6 VEID inh	Wnt act	MITF TRPM1 HTS	NSD2 inh	esBAF inh	Xi reactivation
C[C@H](CO)N1C[C@H](C)[C@H](CN(C)C(=O)Nc2ccccc2)Oc2c(NS(=O)(=O)c3ccccc3)cccc2C1=O	-3	.	.	.	2	-1
COc1ccc(NC(=O)N2CCCCN3[C@@H](CO)[C@H](c4ccc(-c5ccccc5C)cc4)[C@@H]3C2)cc1	.	.	.	.	.	0
Cc1ccc(NC(=O)c2cc3ccccc3cc2O)cc1	0	46*	78	-3	44*	0
Cc1cccc(OCc2nc3ccccc3n2C)c1	0	12	.	2	64*	0
O=C(CN1CCOCC1)N1CC[C@@H]2[C@H](CO)Nc3ccc(-c4ccccc4F)cc3[C@@H]21	.	.	.	.	42*	0
COc1ccc(C(=O)Nc2ccc3ccccc3c2)cc1OC	-3	15	.	1	86*	0
COc1ccc(C(=O)/C=C/N(C)C)cc1	0	66*	.	4	9	.
CC(=O)NCc1ccc(-c2csc(-c3cccs3)n2)cc1	-5	20	55	-3	53*	0
CC(C)NC(=O)Nc1ccc2c(c1)C(=O)N([C@H](C)CO)C[C@H](C)[C@@H](CN(C)S(=O)(=O)c1cn(C)cn1)OCCCC[C@@H](C)O2	-1	.	.	.	0	1
CCC(c1ccccc1)c1nc(-c2ccccn2)no1 (configuration not stated)	.	.	25	-1	47*	.
CCC(=O)N1CC2(C1)[C@H](c1ccc(-c3ccc(F)cc3)cc1)[C@H](CO)N2C(=O)CC	-1	.	.	.	.	0
Cc1cccc(OCC(=O)N(C)c2c(N)n(Cc3ccccc3)c(=O)[nH]c2=O)c1C	1	5	6	24	-2	140*
Cc1ccc(NC(=O)c2sc3nc(C)cc(C)c3c2N)cc1	1	36*	83*	17	4	0
CN(C(=O)c1cc2c(s1)-c1ccccc1S(=O)(=O)C2)c1ccccc1F	2	11	-8	3	6	0
O=S(=O)(N[C@@H]1CC[C@@H](CCNS(=O)(=O)c2ccccc2Cl)O[C@@H]1CO)c1ccccc1	2	.	.	.	1	0
C=CCNC(=O)C1CC(=O)N(c2ccc(OCC(=O)Nc3ccccc3)cc2)C1 (configuration not stated)	.	?	?	-3	53*	.
CC1CCC(C(C)C)C(OC(=O)COC(=O)c2cc(O)ccc2N)C1 (configuration not stated)	.	34*	-11	-2	.	0
CN(Cc1cc2ccccc2[nH]c1=O)C(=O)COc1ccccc1	0	50*	-4	-2	.	0
O=C(Nc1cccc2nsnc12)c1cccnc1	3	0	-8	1	.	0
O=C(CSc1nnc(C2CC2)n1C1CC1)c1ccc(Br)s1	0	33*	71	0	56*	0
C[C@@H]1CCCCO[C@@H](CN(C)S(C)(=O)=O)[C@@H](C)CN([C@@H](C)CO)C(=O)c2cc(NS(C)(=O)=O)ccc2O1	.	.	.	.	4	0
C/C=C/c1ccc([C@H]2[C@H](CO)N(S(=O)(=O)Cc3ccccc3)C23CN(C(=O)C2CCOCC2)C3)cc1	.	.	.	.	.	0
Cc1oc(C(C)(C)C)cc1C(=O)Nc1ccc2c(c1)OCCO2	.	.	40	-1	44*	.
CN1CCCN(C(=O)c2cc(-c3cccc4ccccc34)nc3ccccc23)CC1	-4	47*	8	9	-4	0
O=C(COC(=O)/C=C/c1ccco1)NCc1ccco1	60*	0	-3	5	8	0
